# Results published in the M2OR odorant receptor database.
# Biological target: T1, OR5K1 (Homo sapiens) (UniProt Q8NHB7)
# T1 sequence (whole entry): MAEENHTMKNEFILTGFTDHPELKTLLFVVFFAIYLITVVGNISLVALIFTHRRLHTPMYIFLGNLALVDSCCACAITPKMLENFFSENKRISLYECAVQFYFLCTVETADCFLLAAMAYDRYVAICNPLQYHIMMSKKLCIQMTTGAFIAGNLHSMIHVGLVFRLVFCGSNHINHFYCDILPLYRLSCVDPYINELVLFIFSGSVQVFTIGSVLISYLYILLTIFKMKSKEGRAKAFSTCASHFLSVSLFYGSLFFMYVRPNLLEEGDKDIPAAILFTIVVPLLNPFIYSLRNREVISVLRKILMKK
# Settings: stereoisomer not certain
# Summary of the method: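 Assay methods differ from source to source, frequently being transient luciferase assays in mammalian cell lines. For each receptor–molecule pair, the label responsive (active) applies when the original authors judged the measured signal statistically different from baseline, and non-responsive (inactive) applies otherwise.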
row,SMILES,odorant receptor agonist call
1,COc1ccc(C=O)cc1,inactive
2,C=CCOC(=O)Cc1ccccc1,inactive
3,CCOC(=O)Cc1ccccc1,inactive
4,C=CCSSCC=C,inactive
5,O=Cc1ccc2c(c1)OCO2,inactive
6,NCC(=O)c1ccccc1,inactive
7,CSSC,inactive
8,Cc1ccccc1O,inactive
9,C=CCc1ccc(OC)cc1,inactive
10,SCc1ccco1,inactive
11,Cc1ccc(O)c(C)c1,inactive
